For 1 compound, inhibition results are on record in ChEMBL document CHEMBL4354819, “Discovery of Novel Small Molecule Dual Inhibitors Targeting Toll-Like Receptors 7 and 8” (J Med Chem, 2019).

The source made the active and inactive calls. No cut-off for these calls is given here.

In the assay the target is Toll-like receptor 3 (Homo sapiens) (UniProt O15455). Briefly: Inhibition of human TLR3 expressed in HEK293 cells assessed as reduction in poly(I:C)-induced NFkappaB production at 1.5 to 5 uM incubated for 16 hrs by quanti-blue SEAP assay. In kind it is cell-based. The method in brief:
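Selectivity panel in stably transfected HEK 293-Blue cells, each overexpressing one human TLR with an inducible SEAP reporter. Agonists: Pam3CSK4 (TLR1/2), Pam2CSK4 (TLR2/6), poly(I:C) (TLR3), LPS (TLR4), R848 (TLR7/8), ODN 2006 (TLR9). Cells were exposed to compound for 16 h. Activity = (raw − untreated)/(ligand + solvent − untreated), with ligand + solvent set as 100%.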

Toll-like receptor 3 (Homo sapiens), sequence (O15455 whole entry): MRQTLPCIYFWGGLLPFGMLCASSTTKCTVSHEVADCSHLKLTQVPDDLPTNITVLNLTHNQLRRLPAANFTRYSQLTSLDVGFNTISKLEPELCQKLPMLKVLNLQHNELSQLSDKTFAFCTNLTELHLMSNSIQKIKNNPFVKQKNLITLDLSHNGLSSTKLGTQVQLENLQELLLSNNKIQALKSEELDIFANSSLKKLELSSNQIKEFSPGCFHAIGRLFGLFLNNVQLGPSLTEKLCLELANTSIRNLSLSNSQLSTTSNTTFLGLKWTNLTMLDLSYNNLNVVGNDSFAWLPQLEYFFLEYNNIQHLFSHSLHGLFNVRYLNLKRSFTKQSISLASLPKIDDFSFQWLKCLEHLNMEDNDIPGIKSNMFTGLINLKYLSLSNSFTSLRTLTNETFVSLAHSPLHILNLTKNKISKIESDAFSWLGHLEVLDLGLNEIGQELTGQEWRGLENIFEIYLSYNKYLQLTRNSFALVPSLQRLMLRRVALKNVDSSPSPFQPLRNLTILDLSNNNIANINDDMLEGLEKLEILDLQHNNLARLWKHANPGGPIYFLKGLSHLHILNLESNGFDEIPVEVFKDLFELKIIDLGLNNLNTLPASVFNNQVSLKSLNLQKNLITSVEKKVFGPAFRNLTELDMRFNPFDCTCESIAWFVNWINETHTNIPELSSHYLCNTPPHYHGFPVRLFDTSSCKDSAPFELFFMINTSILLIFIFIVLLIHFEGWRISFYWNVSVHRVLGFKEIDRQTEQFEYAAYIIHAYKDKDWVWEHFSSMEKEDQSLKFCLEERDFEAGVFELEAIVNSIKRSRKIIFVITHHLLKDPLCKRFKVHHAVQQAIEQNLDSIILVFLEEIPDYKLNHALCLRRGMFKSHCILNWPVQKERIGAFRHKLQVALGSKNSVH

For `O=C(Nc1ccc(Oc2cc(C(F)(F)F)cc(C(F)(F)F)c2)cc1)c1c(F)cccc1Cl`, the inhibition result is “inactive”.
